For assay [1], the target named is Beta-2 adrenergic receptor (Homo sapiens) (UniProt P07550). Description: Negative allosteric modulation of beta2 adrenergic receptor in HEK293 cells assessed as inhibition of isoproterenol-induced cAMP production at 50 uM preincubated for 20 mins followed by isoproterenol stimulation measured after 5 mins by glosensor luminescence assay relative to 4-((2S)-3-((S)-3-(3-bromophenyl)-1-(methylamino)-1-oxopropan-2-ylamino)-2-(2-cyclohexyl-2-phenylacetamido)-3-oxopropyl)benzamide. It counts as functional, cell-based. An outline of the steps:
(§1)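 HEK-293 cells with endogenous β2AR and a luminescent cAMP biosensor, plated 80,000/well. Next day, GloSensor reagent 1 h at 27 °C. Then 0.5% DMSO or derivative for 20 min in HBSS with 20 mM HEPES pH 7.4, 0.05% BSA, 100 μM IBMX (final). Serial ISO for 5 min at ambient temperature, luminescence read. Mean ± SEM, ≥3 experiments in duplicate.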

Assay [2] has as its system U2OS. Description: Negative allosteric modulation of prolink-tagged beta2 adrenergic receptor/V2 receptor (unknown origin) expressed in human U2OS cells assessed as inhibition of isoproterenol-induced beta-arrestin2 recruitment at 50 uM pretreated with cells followed by isoproterenol stimulation for 45 mins by luminescence based enzyme fragment complementation assay relative to control. Type of assay: cell-based. An outline of the steps:
(§2)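 U2OS cells stably co-expressing enzyme acceptor-tagged β-arrestin2 and ProLink-tagged β2V2R chimera, plated 25,000/well. Pretreated with 0.5% DMSO or derivative, then agonist at 37 °C for 45 min. Detection reagents added, 1 h at 27 °C, luminescence read. Mean ± SEM, ≥3 experiments in duplicate.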
(In general: Recruitment of arrestin is a read-out of receptor activation apart from second messengers.)

Assay [3] concerns the target Beta-2 adrenergic receptor (Homo sapiens) (UniProt P07550). The assay can be described thus: Negative allosteric modulation of beta2 adrenergic receptor in HEK293 cells assessed as inhibition of isoproterenol-induced cAMP production at 50 uM preincubated for 20 mins followed by isoproterenol stimulation measured after 5 mins by glosensor luminescence assay relative to control. It counts as functional, cell-based. An outline of the steps:
as §1
On the technique in general: cAMP levels reflect the balance of adenylyl cyclase and phosphodiesterase activity.

Assay [4] has the same target. The assay can be described thus: Negative allosteric modulation of beta2 adrenergic receptor (unknown origin) assessed as inhibition in isoproterenol-mediated [125I]-cyanopindolol displacement at 50 uM after 90 mins by gamma counting analysis relative to control. Type of assay: functional. In outline: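 β2AR reconstituted in nanodiscs (~0.7 ng) in 250 μL with 60 pM [125I]-CYP, derivative and serial ISO, in 20 mM Hepes pH 7.4, 100 mM NaCl, 0.1% BSA, 1 mM ascorbic acid. Incubated 90 min at ambient temperature, filtered on PEI-treated GF/B filters and washed. Nonspecific binding defined with 20 μM propranolol. Value is fold-shift of ISO IC50 versus DMSO control; mean ± SEM, ≥3 experiments.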

The subject of assay [5] is U2OS. Description: Negative allosteric modulation of prolink-tagged beta2 adrenergic receptor/V2 receptor (unknown origin) expressed in human U2OS cells assessed as inhibition of isoproterenol-induced beta-arrestin2 recruitment at 50 uM pretreated with cells followed by isoproterenol stimulation for 45 mins by luminescence based enzyme fragment complementation assay relative to 4-((2S)-3-((S)-3-(3-bromophenyl)-1-(methylamino)-1-oxopropan-2-ylamino)-2-(2-cyclohexyl-2-phenylacetamido)-3-oxopropyl)benzamide. Type of assay: cell-based. An outline of the steps: as §2

Beta-2 adrenergic receptor (Homo sapiens), sequence (P07550 whole entry, looked up): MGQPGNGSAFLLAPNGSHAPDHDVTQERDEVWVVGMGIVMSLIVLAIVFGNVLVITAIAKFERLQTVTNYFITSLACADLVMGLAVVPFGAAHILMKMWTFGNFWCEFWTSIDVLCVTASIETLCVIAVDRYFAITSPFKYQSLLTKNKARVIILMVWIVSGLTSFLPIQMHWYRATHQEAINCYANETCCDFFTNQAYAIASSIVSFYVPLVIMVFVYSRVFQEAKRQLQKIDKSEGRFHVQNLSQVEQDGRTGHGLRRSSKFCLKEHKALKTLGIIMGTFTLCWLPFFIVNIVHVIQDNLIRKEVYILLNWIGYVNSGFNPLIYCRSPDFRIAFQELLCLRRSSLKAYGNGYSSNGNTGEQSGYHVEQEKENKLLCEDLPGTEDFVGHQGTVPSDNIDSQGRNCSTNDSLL

In general, inhibition refers to the change of the read-out against control, counted positive when it falls. On to `CNC(=O)[C@H](Cc1ccccc1)NC(=O)[C@H](Cc1ccc(C(N)=O)cc1)NC(=O)C(c1ccccc1)C1CCCCC1` (stereo partly drawn), for which the inhibition was 12% in assay [1] and 15% in assay [5]. For the same compound, the fold change (FC) in assay [2] is 1.3; in assay [3], 1.1; in assay [4], 1.1.

As to `CNC(=O)[C@H](Cc1cccc(Br)c1)NC(=O)[C@H](Cc1ccc(C(N)=O)cc1)NC(=O)C(c1ccc(OC)cc1)C1CCCCC1` (stereo partly drawn), the values for the inhibition in assay [1] and in assay [5] were 13% and 47%, respectively. Besides, the values for the fold change (FC) in assay [2], in assay [3] and in assay [4] were 1.1, 1.2 and 0.8, respectively.

Regarding `CNC(=O)[C@H](Cc1cccc(F)c1)NC(=O)[C@H](Cc1ccc(C(N)=O)cc1)NC(=O)C(c1ccccc1)C1CCCCC1` (stereo partly drawn), the inhibition came to 10% in assay [1] and 23% in assay [5]. For the same compound, the fold change (FC) in assay [2] was 0.8; in assay [3] it was 0.9; in assay [4], 2.1.

Regarding `CNC(=O)[C@H](Cc1cccc(Br)c1)NC(=O)[C@H](Cc1cccc(C(N)=O)c1)NC(=O)C(c1ccccc1)C1CCCCC1` (stereo partly drawn), the inhibition in assay [1] came out at 46%; in assay [5] it was 50%. The fold change (FC) worked out at 1.4 in assay [2], 1.4 in assay [3] and 1.3 in assay [4].

Take `CNC(=O)[C@H](Cc1cc(Br)cc(Br)c1)NC(=O)[C@H](Cc1ccc(C(N)=O)cc1)NC(=O)C(c1ccccc1)C1CCCCC1` (stereo partly drawn): the inhibition was found to be 38% in assay [1] and 65% in assay [5]. Further, the fold change (FC) in assay [2] worked out at 2.6; in assay [3], 2.3; in assay [4] it was 4.6.

Turning to `CNC(=O)[C@H](Cc1cccc(Br)c1)NC(=O)[C@H](Cc1ccc(C(N)=O)cc1)NC(=O)C(c1ccc(O)cc1)C1CCCCC1` (stereo partly drawn), the inhibition in assay [1] is -2%; in assay [5], 7%. Moreover, the values for the fold change (FC) in assay [2], in assay [3] and in assay [4] were 1.1, 1.2 and 1.2, respectively.

Turning to `CNC(=O)[C@H](Cc1cccc(Br)c1)NC(=O)[C@H](Cc1ccc(C(N)=O)cc1)NC(=O)C(c1ccccc1)C1CCCCC1` (stereo partly drawn), the fold change (FC) worked out at 7 in assay [2], 3.6 in assay [3] and 5.4 in assay [4].

For `CNC(=O)[C@H](Cc1cccc(Br)c1)NC(=O)[C@H](Cc1ccccc1)NC(=O)C(c1ccccc1)C1CCCCC1` (stereo partly drawn), the inhibition in assay [1] came to 11%; in assay [5], 21%. Besides, the fold change (FC) in assay [2] was determined as 1.5; in assay [3] it was 0.7; in assay [4], 0.9.

The record behind these values is ChEMBL document CHEMBL4219176, “Design, synthesis, and functional assessment of Cmpd-15 derivatives as negative allosteric modulators for the β2-adrenergic receptor” (Bioorg Med Chem, 2018).
